The source of these data is ChEMBL document CHEMBL4196119, “Quinoxaline-Based Linear HCV NS3/4A Protease Inhibitors Exhibit Potent Activity against Drug Resistant Variants” (ACS Med Chem Lett, 2018).

Structures are written as SMILES.

The target of test [1] is Hepatitis C virus serine protease, NS3/NS4A (Hepatitis C virus, UniProt A3EZI9+D2K2A8, R155K). As to the kind of experiment: Inhibition of HCV genotype 1a NS3/4A protease R155K mutant expressed in Escherichia coli BL21(DE3) using Ac-DE-Dap(QXL 520)-EE-Abu-psi-[COO]AS-C(5-FAMsp)-NH2 as substrate preincubated for 1 hr followed by substrate addition. The arrangement: species or system Hepatitis C virus subtype 1a. A digest of the protocol:
(§1)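 Enzyme inhibition constants (Ki) were determined against GT1a NS3/4A protease in three forms: wild type, R155K and D168A.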

The subject of test [2] is Hepatitis C virus. As to the kind of experiment: Antiviral activity against HCV genotype 1b Con1 harboring HCV genotype 1a H77 NS3 D168V mutant infected in human HuH7 cells assessed as inhibition of viral replication after 96 hrs by luciferase reporter gene assay. The test is classed as functional, organism-based, Hepacivirus hominis. The note with it: isolate Con1, Huh-7, 96 h. In a few lines: (§2)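 Cell-based replicon antiviral assays against wild-type HCV and the R155K, A156T, D168A and D168V variants. Potency was expressed as EC50.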
A general note: Reporter assays use an easily measured gene product as a stand-in for the process of interest.

In test [3] the test system is Hepatitis C virus. As to the kind of experiment: Antiviral activity against HCV genotype 1b Con1 harboring HCV genotype 1a H77 NS3 R155K mutant infected in human HuH7 cells assessed as inhibition of viral replication after 96 hrs by luciferase reporter gene assay. The test is classed as functional, organism-based, Hepacivirus hominis. Particulars: isolate Con1, Huh-7, 96 h. A digest of the protocol:
as §2

Test [4] relates to Hepatitis C virus. As to the kind of experiment: Antiviral activity against HCV genotype 1b Con1 harboring HCV genotype 1a H77 wild type NS3 infected in human HuH7 cells assessed as inhibition of viral replication after 96 hrs by luciferase reporter gene assay. In kind it is functional, organism-based, Hepacivirus hominis. The note with it: isolate Con1, Huh-7, 96 h. A digest of the protocol: as §2

The test system of test [5] is Hepatitis C virus. As to the kind of experiment: Selectivity ratio of EC50 for HCV genotype 1b Con1 harboring HCV genotype 1a H77 NS3 A156T mutant infected in human HuH7 cells to EC50 for HCV genotype 1b Con1 harboring HCV genotype 1a H77 wild type NS3 infected in human HuH7 cells. The test is classed as functional, Hepacivirus hominis, isolate Con1.
Test [6] addresses Hepatitis C virus serine protease, NS3/NS4A (Hepatitis C virus, UniProt A3EZI9+D2K2A8, D168A). As to the kind of experiment: Inhibition of HCV genotype 1a NS3/4A protease D168A mutant expressed in Escherichia coli BL21(DE3) using Ac-DE-Dap(QXL 520)-EE-Abu-psi-[COO]AS-C(5-FAMsp)-NH2 as substrate preincubated for 1 hr followed by substrate addition. Further details: species or system Hepatitis C virus subtype 1a. In a few lines:
as §1

Test [7] has as its system Hepatitis C virus. As to the kind of experiment: Antiviral activity against HCV genotype 1b Con1 harboring HCV genotype 1a H77 NS3 A156T mutant infected in human HuH7 cells assessed as inhibition of viral replication after 96 hrs by luciferase reporter gene assay. In kind it is functional, organism-based, Hepacivirus hominis. The note with it: isolate Con1, Huh-7, 96 h. In a few lines:
as §2

Test [8] relates to Hepatitis C virus. As to the kind of experiment: Selectivity ratio of EC50 for HCV genotype 1b Con1 harboring HCV genotype 1a H77 NS3 R155K mutant infected in human HuH7 cells to EC50 for HCV genotype 1b Con1 harboring HCV genotype 1a H77 wild type NS3 infected in human HuH7 cells. In kind it is functional, Hepacivirus hominis, isolate Con1.
Test [9] concerns the target Hepatitis C virus serine protease, NS3/NS4A (Hepatitis C virus, UniProt A3EZI9+D2K2A8). As to the kind of experiment: Inhibition of wild type HCV genotype 1a NS3/4A protease expressed in Escherichia coli BL21(DE3) using Ac-DE-Dap(QXL 520)-EE-Abu-psi-[COO]AS-C(5-FAMsp)-NH2 as substrate preincubated for 1 hr followed by substrate addition. Further details: species or system Hepatitis C virus subtype 1a. In a few lines:
as §1

The test system of test [10] is Hepatitis C virus. As to the kind of experiment: Antiviral activity against HCV genotype 1b Con1 harboring HCV genotype 1a H77 NS3 D168A mutant infected in human HuH7 cells assessed as inhibition of viral replication after 96 hrs by luciferase reporter gene assay. In kind it is functional, organism-based, Hepacivirus hominis. Particulars: isolate Con1, Huh-7, 96 h. A digest of the protocol:
as §2

Test [11] concerns Hepatitis C virus. As to the kind of experiment: Selectivity ratio of EC50 for HCV genotype 1b Con1 harboring HCV genotype 1a H77 NS3 D168A mutant infected in human HuH7 cells to EC50 for HCV genotype 1b Con1 harboring HCV genotype 1a H77 wild type NS3 infected in human HuH7 cells. The test is classed as functional, Hepacivirus hominis, isolate Con1.
In test [12] the test system is Hepatitis C virus. As to the kind of experiment: Selectivity ratio of EC50 for HCV genotype 1b Con1 harboring HCV genotype 1a H77 NS3 D168V mutant infected in human HuH7 cells to EC50 for HCV genotype 1b Con1 harboring HCV genotype 1a H77 wild type NS3 infected in human HuH7 cells. The test is classed as functional, Hepacivirus hominis, isolate Con1.

For `C=C[C@@H]1C[C@]1(NC(=O)[C@@H]1C[C@@H](Oc2nc3cc(OC)ccc3nc2C)CN1C(=O)[C@@H](NC(=O)OC1CCCC1)C(C)(C)C)C(=O)NS(=O)(=O)C1CC1`, the Ki (commonly the dissociation constant of the complex between target and ligand, obtained from inhibition or displacement) in test [1] is 0.0096 µM; in [6] it was 0.144 µM; in test [9] it was 0.0092 µM. Also, the EC50 (as a rule, the concentration at which the effect is half-maximal) in the test on Hepatitis C virus [2] is 0.15 µM; with Hepatitis C virus [3] it was 0.048 µM; in the test on Hepatitis C virus [4], 0.01 µM; in the test on Hepatitis C virus [7] it was 0.164 µM; in the test on Hepatitis C virus [10] it was 0.101 µM. Moreover, the “Ratio EC50” value in the test with Hepatitis C virus [5] amounted to 16; in the test on Hepatitis C virus [8], 4.8; with Hepatitis C virus [11], 10; in the test on Hepatitis C virus [12], 15.
In the case of `C=C[C@@H]1C[C@]1(NC(=O)[C@@H]1C[C@@H](Oc2nc3cc(OC)ccc3nc2Cl)CN1C(=O)[C@@H](NC(=O)OC1CCCC1)C(C)(C)C)C(=O)NS(=O)(=O)C1CC1`, the Ki in [1] came out at 0.0041 µM; in test [6], 0.099 µM; in test [9], 0.0038 µM. Moreover, the concentration for a half-maximal effect (EC50) with Hepatitis C virus [2] was 0.054 µM; in the test with Hepatitis C virus [3], 0.04 µM; in the test on Hepatitis C virus [4], 0.0074 µM; with Hepatitis C virus [7], 0.292 µM; in the test with Hepatitis C virus [10], 0.05 µM. Also, the “Ratio EC50” value in the test on Hepatitis C virus [5] was 40; in the test with Hepatitis C virus [8], 5.4; in the test with Hepatitis C virus [11] it was 6.8; in the test with Hepatitis C virus [12] it was 7.3.
For `C=C[C@@H]1C[C@]1(NC(=O)[C@@H]1C[C@@H](Oc2nc3cc(OC)ccc3nc2CC)CN1C(=O)[C@@H](NC(=O)OC(C)(C)C)C(C)(C)C)C(=O)NS(=O)(=O)C1CC1`, the figures for the Ki in test [1], in test [6] and in test [9] were 0.017 µM, 0.642 µM and 0.019 µM, respectively. For the same compound, the EC50 in the test with Hepatitis C virus [2] is more than 0.5 µM; in the test on Hepatitis C virus [3], 0.05 µM; with Hepatitis C virus [4] it was 0.024 µM; in the test with Hepatitis C virus [7] it was 0.073 µM; in the test on Hepatitis C virus [10], more than 0.5 µM. The “Ratio EC50” value was 3 in the test with Hepatitis C virus [5], 2.1 with Hepatitis C virus [8], more than 21 with Hepatitis C virus [11] and more than 21 in the test with Hepatitis C virus [12].
